Laboratory results from ChEMBL document CHEMBL4382264, “Melanogenesis-Inhibitory and Cytotoxic Activities of Triterpene Glycoside Constituents from the Bark of Albizia procera” (J Nat Prod, 2018).
Calls of active or inactive are those of the source. No cut-off for these calls is given here.

Assays:
A549 = assay: Cytotoxicity against human A549 cells assessed as reduction in cell viability after 48 hrs by MTT assay; format: functional, cell-based; conditions: A549, 48 h
Summary of the method: (§1)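 Cells exposed to compounds from 1 × 10−4 to 1 × 10−6 M for 48 h. Viability read by MTT. IC50 derived from five concentrations, each run in triplicate.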

HL-60 [1] = assay: Induction of apoptosis in human HL60 cells assessed as increase in cleaved caspase-3 expression at 3 uM after 24 to 48 hrs by Western blot analysis; format: functional, cell-based
Summary of the method: (§2)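 HL60 cells treated with 3.0 μM for 24 and 48 h, then lysed in RIPA buffer. Total protein cleared by centrifugation and quantified by BCA. Procaspase and cleaved caspase-3, -8 and -9 levels assessed by Western blot.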

B16-F10 [2] = assay: Selectivity index, ratio of compound effect for cytotoxicity against non-stimulated mouse B16F10 cells assessed as cell viability at 100 uM to compound effect for inhibition of alpha-MSH-stimulated melanogenesis in mouse B16F10 cells assessed as melanin content at 100 uM
B16-F10 [3] = assay: Inhibition of alpha-MSH-stimulated melanogenesis in mouse B16F10 cells assessed as melanin content at 100 uM measured after 48 hrs relative to control; format: functional; design: scale not given: the % may be the effect or the level left
Summary of the method: (§3)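 B16F10 cells treated with test sample plus 0.10 μM α-MSH for 48 h. Melanin solubilized in 2 N NaOH–10% DMSO and read at 405 nm. Expressed as % of DMSO-treated cells (DMSO 2 μL·mL−1). Mean ± SD, n = 3.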

[4] = Cytotoxicity against non-stimulated mouse B16F10 cells assessed as cell viability at 10 uM relative to control; format: cell-based, B16-F10; conditions: read-out: Activity
Summary of the method: (§4)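 B16 melanoma cells tested for viability at 10 or 100 μM. Absorbance read at 570 nm (test) minus 630 nm (reference). Expressed as % of DMSO control (DMSO 2 μL·mL−1). Mean ± SD, n = 3.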

AZ-521 cell line = assay: Cytotoxicity against human AZ-521 cells assessed as reduction in cell viability after 48 hrs by MTT assay; format: functional, cell-based; conditions: AZ-521, 48 h; summary of the method: as §1
HL-60 [5] = assay: Cytotoxicity against human HL60 cells assessed as reduction in cell viability after 48 hrs by MTT assay; format: functional, cell-based; conditions: HL-60, 48 h; summary of the method: as §1
HL-60 [6] = assay: Induction of apoptosis in human HL60 cells assessed as late apoptotic cells at 3 uM after 48 hrs by Annexin V-FITC/propidium iodide staining based flow cytometry (reference value: 1.9%); format: functional
Summary of the method: (§5)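 HL60 cells cultured with 3.0 μM for 0, 24 and 48 h. Cells stained with annexin V-FITC and propidium iodide and analyzed by flow cytometry for early and late apoptotic fractions. Mean of three experiments, compared against an untreated negative control.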

HL-60 [7] = assay: Induction of apoptosis in human HL60 cells assessed as chromatin condensation at 1 to 3 uM after 24 hrs by Hoechst 33342 staining based fluorescence microscopic analysis; format: functional, cell-based
Summary of the method: (§6)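 HL60 cells treated for 24 h, fixed in 4% paraformaldehyde, and nuclei stained with Hoechst 33342. Cell shrinkage, nuclear fragmentation and chromatin condensation scored by fluorescence microscopy.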

[8] = Selectivity index, ratio of IC50 for human […] cells to IC50 for human A549 cells
Summary of the method: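 Selectivity index equals the IC50 against WI38 normal cells divided by the IC50 against A549 cells.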

WI-38 = assay: Cytotoxicity against human WI38 cells assessed as reduction in cell viability after 48 hrs by MTT assay; format: cell-based; conditions: WI-38, 48 h; summary of the method: as §1
HL-60 [9] = assay: Induction of apoptosis in human HL60 cells assessed as early apoptotic cells at 3 uM after 24 hrs by Annexin V-FITC/propidium iodide staining based flow cytometry (reference value: 2.4%); format: functional; summary of the method: as §5
SK-BR-3 = assay: Cytotoxicity against human SKBR3 cells assessed as reduction in cell viability after 48 hrs by MTT assay; format: functional, cell-based; conditions: SK-BR-3, 48 h; summary of the method: as §1
HL-60 [10] = assay: Induction of apoptosis in human HL60 cells assessed as early apoptotic cells at 3 uM after 48 hrs by Annexin V-FITC/propidium iodide staining based flow cytometry (reference value: 0.8%); format: functional; summary of the method: as §5
HL-60 [11] = assay: Induction of apoptosis in human HL60 cells assessed as late apoptotic cells at 3 uM after 24 hrs by Annexin V-FITC/propidium iodide staining based flow cytometry (reference value: 3%); format: functional; summary of the method: as §5
B16-F10 [12] = assay: Selectivity index, ratio of compound effect for cytotoxicity against non-stimulated mouse B16F10 cells assessed as cell viability at 10 uM to compound effect for inhibition of alpha-MSH-stimulated melanogenesis in mouse B16F10 cells assessed as melanin content at 10 uM
HL-60 [13] = assay: Induction of apoptosis in human HL60 cells assessed as cell shrinkage at 0.3 to 3 uM after 24 hrs by Hoechst 33342 staining based fluorescence microscopic analysis; format: functional; conditions: 1 to 3 uM, in the assay text read “1 to 3 uM” for “0.3 to 3 uM”; summary of the method: as §6
HL-60 [14] = assay: Induction of apoptosis in human HL60 cells assessed as increase in cleaved caspase-9 expression at 3 uM after 24 to 48 hrs by Western blot analysis; format: functional, cell-based; summary of the method: as §2
HL-60 [15] = assay: Induction of apoptosis in human HL60 cells assessed as fragmentation of nuclei at 1 to 3 uM after 24 hrs by Hoechst 33342 staining based fluorescence microscopic analysis; format: functional, cell-based; summary of the method: as §6
B16-F10 [16] = assay: Inhibition of alpha-MSH-stimulated melanogenesis in mouse B16F10 cells assessed as melanin content at 10 uM measured after 48 hrs relative to control; format: functional; design: scale not given: the % may be the effect or the level left; summary of the method: as §3
[17] = Cytotoxicity against non-stimulated mouse B16F10 cells assessed as cell viability at 100 uM relative to control; format: cell-based, B16-F10; conditions: read-out: Activity; summary of the method: as §4
HL-60 [18] = assay: Induction of apoptosis in human HL60 cells assessed as increase in cleaved caspase-8 expression at 3 uM after 24 to 48 hrs by Western blot analysis; format: functional, cell-based; summary of the method: as §2

Compound | IC50 (A549) [µM] | Ratio (B16-F10 [2]) | Activity (B16-F10 [3]) [%] | viability at 10 µM [4] [%] | IC50 (AZ-521 cell line) [µM] | IC50 (HL-60 [5]) [µM] | Ratio IC50 [8] | IC50 (WI-38) [µM] | IC50 (SK-BR-3) [µM] | Ratio (B16-F10 [12]) | Activity (B16-F10 [16]) [%] | viability at 100 µM [17] [%] | also measured
C=C[C@@](C)(O)CC/C=C(\C)C(=O)O[C@H]1[C@H](O)[C@@H](O)[C@H](O[C@](C)(C=C)CCCC(C)C(=O)O[C@H]2C[C@]3(C(=O)O[C@@H]4O[C@H](CO)[C@@H](O)[C@H](O)[C@H]4O[C@@H]4O[C@@H](C)[C@H](O[C@@H]5O[C@@H](CO)[C@H](O)[C@H]5O)[C@@H](O[C@@H]5O[C@H](CO)[C@@H](O)[C@H](O)[C@H]5O)[C@H]4O)[C@H](O)C[C@]4(C)C(=CC[C@@H]5[C@@]6(C)CC[C@H](O[C@@H]7O[C@H](CO[C@@H]8OC[C@H](O)[C@H](O)[C@H]8O[C@@H]8OC[C@@H](O)[C@H](O)[C@H]8O)[C@@H](O)[C@H](O)[C@H]7O[C@@H]7O[C@H](CO)[C@@H](O)[C@H](O)[C@H]7O)C(C)(C)[C@@H]6CC[C@]54C)[C@@H]3CC2(C)C)O[C@@H]1C (stereo partly specified) | 0.3 | 0.51 | 50.7 | 103 | 0.5 | 0.3 | 16.9 | 5.1 | 1.3 | 0.78 | 80.9 | 100 | Activity (HL-60 [1]): Active; Activity (HL-60 [6]): 42.2%; Activity (HL-60 [7]): Active; Activity (HL-60 [9]): 19%; Activity (HL-60 [10]): 38.2%; Activity (HL-60 [11]): 22.7%; Activity (HL-60 [13]): Active; Activity (HL-60 [14]): Active; Activity (HL-60 [15]): Active; Activity (HL-60 [18]): Active
C=C[C@@](C)(O)CC/C=C(\C)C(=O)O[C@H]1[C@H](O)[C@@H](O)[C@H](O[C@](C)(C=C)CCCC(C)C(=O)O[C@H]2C[C@]3(C(=O)O[C@@H]4O[C@H](CO)[C@@H](O)[C@H](O)[C@H]4O[C@@H]4O[C@@H](C)[C@H](O[C@@H]5O[C@@H](CO)[C@H](O)[C@H]5O)[C@@H](O[C@@H]5O[C@H](CO)[C@@H](O)[C@H](O)[C@H]5O)[C@H]4O)CC[C@]4(C)C(=CC[C@@H]5[C@@]6(C)CC[C@H](O[C@@H]7O[C@H](CO[C@@H]8O[C@H](C)[C@H](O)[C@H](O)[C@H]8O[C@@H]8OC[C@@H](O)[C@H](O)[C@H]8O)[C@@H](O)[C@H](O)[C@H]7O)C(C)(C)[C@@H]6CC[C@]54C)[C@@H]3CC2(C)C)O[C@@H]1C (stereo partly specified) | 1.3 | 0.42 | 42.5 | 107 | 1.7 | 0.9 | 1.8 | 2.5 | 0.4 | 0.69 | 74.3 | 102 | 
C=C[C@@](C)(O)CC/C=C(\C)C(=O)O[C@H]1[C@H](O)[C@@H](O)[C@H](O[C@](C)(C=C)CCCC(C)C(=O)O[C@H]2C[C@]3(C(=O)O[C@@H]4O[C@H](CO)[C@@H](O)[C@H](O)[C@H]4O[C@@H]4O[C@@H](C)[C@H](O[C@@H]5O[C@@H](CO)[C@H](O)[C@H]5O)[C@@H](O[C@@H]5O[C@H](CO)[C@@H](O)[C@H](O)[C@H]5O)[C@H]4O)[C@H](O)C[C@]4(C)C(=CC[C@@H]5[C@@]6(C)CC[C@H](O[C@@H]7O[C@H](CO[C@@H]8OC[C@H](O)[C@H](O)[C@H]8O[C@@H]8OC[C@@H](O)[C@H](O)[C@H]8O)[C@@H](O)[C@H](O)[C@H]7O)C(C)(C)[C@@H]6CC[C@]54C)[C@@H]3CC2(C)C)O[C@@H]1C (stereo partly specified) | 1 | 0.77 | 80 | 107 | 1.2 | 0.9 | 8.2 | 8.3 | 0.8 | 0.81 | 86.2 | 104 | 
OC[C@H]1O[C@@H](Oc2ccc(O)cc2)[C@H](O)[C@@H](O)[C@@H]1O [ARBUTIN] |  | 0.81 | 81.5 | 102 |  |  |  |  |  | 0.91 | 92.7 | 101 | 
C=C[C@@](C)(O)CC/C=C(\C)C(=O)O[C@H]1[C@H](O)[C@@H](O)[C@H](O[C@](C)(C=C)CCCC(C)C(=O)O[C@H]2C[C@]3(C(=O)O[C@@H]4O[C@H](CO)[C@@H](O)[C@H](O)[C@H]4O[C@@H]4O[C@@H](C)[C@H](O[C@@H]5O[C@@H](CO)[C@H](O)[C@H]5O)[C@@H](O[C@@H]5O[C@H](CO)[C@@H](O)[C@H](O)[C@H]5O)[C@H]4O)CC[C@]4(C)C(=CC[C@@H]5[C@@]6(C)CC[C@H](O[C@@H]7O[C@H](CO[C@@H]8OC[C@H](O)[C@H](O)[C@H]8O[C@@H]8OC[C@@H](O)[C@H](O)[C@H]8O)[C@@H](O)[C@H](O)[C@H]7O[C@@H]7O[C@H](CO)[C@@H](O)[C@H](O)[C@H]7O)C(C)(C)[C@@H]6CC[C@]54C)[C@@H]3CC2(C)C)O[C@@H]1C (stereo partly specified) | 0.66 | 0.74 | 75.2 | 110 | 0.4 | 0.5 | 3.4 | 2.2 | 1.1 | 0.81 | 89.2 | 102 | 
C=C[C@@](C)(O)CC/C=C(\C)C(=O)O[C@H]1[C@H](O)[C@@H](O)[C@H](O[C@](C)(C=C)CCCC(C)C(=O)O[C@H]2C[C@]3(C(=O)O[C@@H]4O[C@H](CO)[C@@H](O)[C@H](O)[C@H]4O[C@@H]4O[C@@H](C)[C@H](O[C@@H]5O[C@@H](CO)[C@H](O)[C@H]5O)[C@@H](O[C@@H]5O[C@H](CO)[C@@H](O)[C@H](O)[C@H]5O)[C@H]4O)CC[C@]4(C)C(=CC[C@@H]5[C@@]6(C)CC[C@H](O[C@@H]7O[C@H](CO[C@@H]8O[C@H](C)[C@H](O)[C@H](O)[C@H]8O[C@@H]8OC[C@@H](O)[C@H](O)[C@H]8O)[C@@H](O)[C@H](O)[C@H]7O[C@@H]7O[C@H](CO)[C@@H](O)[C@H](O)[C@H]7O)C(C)(C)[C@@H]6CC[C@]54C)[C@@H]3CC2(C)C)O[C@@H]1C (stereo partly specified) | 1.8 | 0.77 | 79.6 | 110 | 0.6 | 0.6 | 2.7 | 4.8 | 2.6 | 0.79 | 86.5 | 104 | 
